Assays:
Assay type in all cases: functional
Mythimna separata [1] = assay: Insecticidal activity against pre-third-instar larvae of Mythimna separata (Oriental armyworm) in wheat leaves at 1 mg/mL after 5 days by leaf-dipping method; settings: 120 h
How it was run: (§1)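 Compounds dissolved in acetone at 1 mg/mL. Fresh wheat leaves dipped 3 s, then dried at room conditions. Acetone-only leaves served as blank control and toosendanin as positive control. Ten larvae per dish fed treated leaves, replenished when consumed, for 48 h. Untreated fresh leaves were then given until adult emergence. Held at 25 ± 2 °C, 65−80% RH, 12 h/12 h light/dark. Activity calculated by formula.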

Mythimna separata [2] = assay: Insecticidal activity against pre-third-instar larvae of Mythimna separata (Oriental armyworm) in wheat leaves at 1 mg/mL after 33 days by leaf-dipping method; settings: 792 h; how it was run: as §1
Mythimna separata [3] = assay: Insecticidal activity against pre-third-instar larvae of Mythimna separata (Oriental armyworm) in wheat leaves at 1 mg/mL after 20 days by leaf-dipping method; settings: 480 h; how it was run: as §1

## CCCCNC(=O)[C@@H]1[C@H](c2cc(OC)c(OC)c(OC)c2)c2cc3c(cc2C2=NOC[C@H]21)OCO3
Mythimna separata [1]
  mortality at 1000 µg/mL: 0%
Mythimna separata [2]
  mortality at 1000 µg/mL: 10.3%
Mythimna separata [3]
  mortality at 1000 µg/mL: 0%

## COc1cc([C@@H]2c3cc4c(cc3/C(=N\O)[C@H]3COC(=O)[C@H]23)OCO4)cc(OC)c1OC
Mythimna separata [1]
  mortality at 1000 µg/mL: 10%
Mythimna separata [2]
  mortality at 1000 µg/mL: 34.5%
Mythimna separata [3]
  mortality at 1000 µg/mL: 24.1%

## COC(=O)[C@@H]1[C@H](c2cc(OC)c(OC)c(OC)c2)c2cc3c(cc2C2=NOC[C@H]21)OCO3
Mythimna separata [1]
  mortality at 1000 µg/mL: 23.3%
Mythimna separata [2]
  mortality at 1000 µg/mL: 41.4%
Mythimna separata [3]
  mortality at 1000 µg/mL: 31%

## CCOC(=O)[C@@H]1[C@H](c2cc(OC)c(OC)c(OC)c2)c2cc3c(cc2C2=NOC[C@H]21)OCO3
Mythimna separata [1]
  mortality at 1000 µg/mL: 20%
Mythimna separata [2]
  mortality at 1000 µg/mL: 44.8%
Mythimna separata [3]
  mortality at 1000 µg/mL: 31%

## CCCCOC(=O)[C@@H]1[C@H](c2cc(OC)c(OC)c(OC)c2)c2cc3c(cc2C2=NOC[C@H]21)OCO3
Mythimna separata [1]
  mortality at 1000 µg/mL: 23.3%
Mythimna separata [2]
  mortality at 1000 µg/mL: 58.6%
Mythimna separata [3]
  mortality at 1000 µg/mL: 34.5%

## CCCCCCCCOC(=O)[C@@H]1[C@H](c2cc(OC)c(OC)c(OC)c2)c2cc3c(cc2C2=NOC[C@H]21)OCO3
Mythimna separata [1]
  mortality at 1000 µg/mL: 30%
Mythimna separata [2]
  mortality at 1000 µg/mL: 37.9%
Mythimna separata [3]
  mortality at 1000 µg/mL: 34.5%

## COc1cc([C@@H]2c3cc4c(cc3C3=NOC[C@H]3[C@@H]2C(=O)OCCc2ccccc2)OCO4)cc(OC)c1OC
Mythimna separata [1]
  mortality at 1000 µg/mL: 20%
Mythimna separata [2]
  mortality at 1000 µg/mL: 41.4%
Mythimna separata [3]
  mortality at 1000 µg/mL: 27.6%

## COc1cc([C@@H]2c3cc4c(cc3C3=NOC[C@H]3[C@@H]2C(=O)OCc2ccccc2)OCO4)cc(OC)c1OC
Mythimna separata [1]
  mortality at 1000 µg/mL: 23.3%
Mythimna separata [2]
  mortality at 1000 µg/mL: 37.9%
Mythimna separata [3]
  mortality at 1000 µg/mL: 31%

## COc1ccc(COC(=O)[C@@H]2[C@H](c3cc(OC)c(OC)c(OC)c3)c3cc4c(cc3C3=NOC[C@H]32)OCO4)cc1
Mythimna separata [1]
  mortality at 1000 µg/mL: 26.7%
Mythimna separata [2]
  mortality at 1000 µg/mL: 44.8%
Mythimna separata [3]
  mortality at 1000 µg/mL: 37.9%

## COc1cc([C@@H]2c3cc4c(cc3C3=NOC[C@H]3[C@@H]2C(=O)OCc2cccc(F)c2)OCO4)cc(OC)c1OC
Mythimna separata [1]
  mortality at 1000 µg/mL: 23.3%
Mythimna separata [2]
  mortality at 1000 µg/mL: 34.5%
Mythimna separata [3]
  mortality at 1000 µg/mL: 34.5%

## COc1cc([C@@H]2c3cc4c(cc3C3=NOC[C@H]3[C@@H]2C(=O)OCc2ccc([N+](=O)[O-])cc2)OCO4)cc(OC)c1OC
Mythimna separata [1]
  mortality at 1000 µg/mL: 23.3%
Mythimna separata [2]
  mortality at 1000 µg/mL: 27.6%
Mythimna separata [3]
  mortality at 1000 µg/mL: 24.1%

## COc1cc([C@@H]2c3cc4c(cc3C3=NOC[C@H]3[C@@H]2COC=O)OCO4)cc(OC)c1OC
Mythimna separata [1]
  mortality at 1000 µg/mL: 0%
Mythimna separata [2]
  mortality at 1000 µg/mL: 24.1%
Mythimna separata [3]
  mortality at 1000 µg/mL: 10.3%

## CCCC(=O)OC[C@@H]1[C@H](c2cc(OC)c(OC)c(OC)c2)c2cc3c(cc2C2=NOC[C@H]21)OCO3
Mythimna separata [1]
  mortality at 1000 µg/mL: 6.7%
Mythimna separata [2]
  mortality at 1000 µg/mL: 34.5%
Mythimna separata [3]
  mortality at 1000 µg/mL: 13.8%

## CCCCCCCC(=O)OC[C@@H]1[C@H](c2cc(OC)c(OC)c(OC)c2)c2cc3c(cc2C2=NOC[C@H]21)OCO3
Mythimna separata [1]
  mortality at 1000 µg/mL: 0%
Mythimna separata [2]
  mortality at 1000 µg/mL: 17.2%
Mythimna separata [3]
  mortality at 1000 µg/mL: 6.9%

## COc1cc([C@@H]2c3cc4c(cc3C3=NOC[C@H]3[C@@H]2COC(=O)Cc2ccccc2)OCO4)cc(OC)c1OC
Mythimna separata [1]
  mortality at 1000 µg/mL: 6.7%
Mythimna separata [2]
  mortality at 1000 µg/mL: 20.7%
Mythimna separata [3]
  mortality at 1000 µg/mL: 6.9%

## COc1cc([C@@H]2c3cc4c(cc3C3=NOC[C@H]3[C@@H]2COC(=O)c2ccccc2)OCO4)cc(OC)c1OC
Mythimna separata [1]
  mortality at 1000 µg/mL: 26.7%
Mythimna separata [2]
  mortality at 1000 µg/mL: 41.4%
Mythimna separata [3]
  mortality at 1000 µg/mL: 27.6%

## COc1ccc(C(=O)OC[C@@H]2[C@H](c3cc(OC)c(OC)c(OC)c3)c3cc4c(cc3C3=NOC[C@H]32)OCO4)cc1
Mythimna separata [1]
  mortality at 1000 µg/mL: 6.7%
Mythimna separata [2]
  mortality at 1000 µg/mL: 37.9%
Mythimna separata [3]
  mortality at 1000 µg/mL: 13.8%

## COc1cc([C@@H]2c3cc4c(cc3C3=NOC[C@H]3[C@@H]2COC(=O)c2cccc(F)c2)OCO4)cc(OC)c1OC
Mythimna separata [1]
  mortality at 1000 µg/mL: 23.3%
Mythimna separata [2]
  mortality at 1000 µg/mL: 55.2%
Mythimna separata [3]
  mortality at 1000 µg/mL: 34.5%

## COc1cc([C@@H]2c3cc4c(cc3C3=NOC[C@H]3[C@@H]2COC(=O)c2ccc([N+](=O)[O-])cc2)OCO4)cc(OC)c1OC
Mythimna separata [1]
  mortality at 1000 µg/mL: 26.7%
Mythimna separata [2]
  mortality at 1000 µg/mL: 58.6%
Mythimna separata [3]
  mortality at 1000 µg/mL: 37.9%

## COc1cc([C@@H]2c3cc4c(cc3/C(=N/OS(=O)(=O)c3ccc(C)cc3)[C@H]3COC(=O)[C@@H]23)OCO4)cc(OC)c1OC
Mythimna separata [1]
  mortality at 1000 µg/mL: 20%
Mythimna separata [2]
  mortality at 1000 µg/mL: 44.8%
Mythimna separata [3]
  mortality at 1000 µg/mL: 34.5%

## CCc1ccc(S(=O)(=O)O/N=C2/c3cc4c(cc3[C@@H](c3cc(OC)c(OC)c(OC)c3)[C@@H]3C(=O)OC[C@H]23)OCO4)cc1
Mythimna separata [1]
  mortality at 1000 µg/mL: 3.3%
Mythimna separata [2]
  mortality at 1000 µg/mL: 27.6%
Mythimna separata [3]
  mortality at 1000 µg/mL: 17.2%

## COc1ccc(S(=O)(=O)O/N=C2/c3cc4c(cc3[C@@H](c3cc(OC)c(OC)c(OC)c3)[C@@H]3C(=O)OC[C@H]23)OCO4)cc1
Mythimna separata [1]
  mortality at 1000 µg/mL: 0%
Mythimna separata [2]
  mortality at 1000 µg/mL: 24.1%
Mythimna separata [3]
  mortality at 1000 µg/mL: 3.5%

## COc1cc([C@@H]2c3cc4c(cc3/C(=N/OS(=O)(=O)c3ccc(Cl)cc3)[C@H]3COC(=O)[C@@H]23)OCO4)cc(OC)c1OC
Mythimna separata [1]
  mortality at 1000 µg/mL: 26.7%
Mythimna separata [2]
  mortality at 1000 µg/mL: 55.2%
Mythimna separata [3]
  mortality at 1000 µg/mL: 37.9%

## COc1cc([C@@H]2c3cc4c(cc3/C(=N/OS(=O)(=O)c3ccc(Br)cc3)[C@H]3COC(=O)[C@@H]23)OCO4)cc(OC)c1OC
Mythimna separata [1]
  mortality at 1000 µg/mL: 0%
Mythimna separata [2]
  mortality at 1000 µg/mL: 27.6%
Mythimna separata [3]
  mortality at 1000 µg/mL: 10.3%

## COc1cc([C@@H]2c3cc4c(cc3/C(=N/OS(=O)(=O)c3cccc([N+](=O)[O-])c3)[C@H]3COC(=O)[C@@H]23)OCO4)cc(OC)c1OC
Mythimna separata [1]
  mortality at 1000 µg/mL: 0%
Mythimna separata [2]
  mortality at 1000 µg/mL: 13.8%
Mythimna separata [3]
  mortality at 1000 µg/mL: 3.5%

## COc1cc([C@@H]2c3cc4c(cc3/C(=N/OS(=O)(=O)c3ccc(Cl)c([N+](=O)[O-])c3)[C@H]3COC(=O)[C@@H]23)OCO4)cc(OC)c1OC
Mythimna separata [1]
  mortality at 1000 µg/mL: 0%
Mythimna separata [2]
  mortality at 1000 µg/mL: 13.8%
Mythimna separata [3]
  mortality at 1000 µg/mL: 3.5%

## COc1cc([C@@H]2c3cc4c(cc3/C(=N/OS(C)(=O)=O)[C@H]3COC(=O)[C@@H]23)OCO4)cc(OC)c1OC
Mythimna separata [1]
  mortality at 1000 µg/mL: 0%
Mythimna separata [2]
  mortality at 1000 µg/mL: 24.1%
Mythimna separata [3]
  mortality at 1000 µg/mL: 17.2%

## COc1cc([C@@H]2c3cc4c(cc3/C(=N/O)[C@H]3COC(=O)[C@@H]23)OCO4)cc(OC)c1OC
Mythimna separata [1]
  mortality at 1000 µg/mL: 0%
Mythimna separata [2]
  mortality at 1000 µg/mL: 17.2%
Mythimna separata [3]
  mortality at 1000 µg/mL: 6.9%

## COc1cc([C@@H]2c3cc4c(cc3/C(=N/OS(=O)(=O)c3ccccc3)[C@H]3COC(=O)[C@@H]23)OCO4)cc(OC)c1OC
Mythimna separata [1]
  mortality at 1000 µg/mL: 0%
Mythimna separata [2]
  mortality at 1000 µg/mL: 24.1%
Mythimna separata [3]
  mortality at 1000 µg/mL: 6.9%

## COc1cc([C@@H]2c3cc4c(cc3C3=NOC[C@H]3[C@@H]2C(=O)O)OCO4)cc(OC)c1OC
Mythimna separata [1]
  mortality at 1000 µg/mL: 20%
Mythimna separata [2]
  mortality at 1000 µg/mL: 41.4%
Mythimna separata [3]
  mortality at 1000 µg/mL: 31%

## COc1cc([C@@H]2c3cc4c(cc3C3=NOC[C@H]3[C@@H]2CO)OCO4)cc(OC)c1OC [ISOXAZOLOPODOPHYLLOL]
Mythimna separata [1]
  mortality at 1000 µg/mL: 20%
Mythimna separata [2]
  mortality at 1000 µg/mL: 37.9%
Mythimna separata [3]
  mortality at 1000 µg/mL: 20.7%

## COc1cc([C@@H]2c3cc4c(cc3C(=O)[C@H]3COC(=O)[C@@H]23)OCO4)cc(OC)c1OC [PICROPODOPHYLLONE]
Mythimna separata [2]
  mortality at 1000 µg/mL: 27.6%
Mythimna separata [3]
  mortality at 1000 µg/mL: 20.7%

## COc1cc([C@@H]2c3cc4c(cc3[C@H](O)[C@H]3COC(=O)[C@H]23)OCO4)cc(OC)c1OC [PODOFILOX]
Mythimna separata [1]
  mortality at 1000 µg/mL: 3.3%
Mythimna separata [2]
  mortality at 1000 µg/mL: 37.9%
Mythimna separata [3]
  mortality at 1000 µg/mL: 10.3%

## COc1cc([C@@H]2c3cc4c(cc3C(=O)[C@H]3COC(=O)[C@H]23)OCO4)cc(OC)c1OC [PODOPHYLLOTOXONE]
Mythimna separata [1]
  mortality at 1000 µg/mL: 6.7%
Mythimna separata [2]
  mortality at 1000 µg/mL: 17.2%
Mythimna separata [3]
  mortality at 1000 µg/mL: 3.5%

## CC(=O)O[C@@H]1C[C@H](O)[C@@]23CO[C@@H](O)[C@]1(C)[C@@H]2C[C@@H](O)[C@]1(C)[C@@H]3C(=O)[C@H](OC(C)=O)[C@@]2(C)[C@H](c3ccoc3)C[C@H]3O[C@]321 [TOOSENDANIN]
Mythimna separata [1]
  mortality at 1000 µg/mL: 6.7%
Mythimna separata [2]
  mortality at 1000 µg/mL: 44.8%
Mythimna separata [3]
  mortality at 1000 µg/mL: 13.8%

Source: ChEMBL document CHEMBL3046131, “Synthesis and quantitative structure-activity relationship (QSAR) study of novel isoxazoline and oxime derivatives of podophyllotoxin as insecticidal agents” (2012)
